RAM network inh: blocks the yeast RAM network. S. cerevisiae dse1pr::URA3 reporter, 5-FOA growth OD615, 2 d; analog-sensitive cbk1-as2 kinase mutant strain. 190,000 tested, 1.8% active. inhibition, % at 50 µM;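 active = inhibition above a set limit, 3 SD over mean compound inhibition, cut at about 8.4% in these data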;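 note: inhibition rescues growth on 5-FOA so higher OD means more RAM inhibition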
Measles CPE: protection of cells from measles virus | Measles virus-infected cells, CPE protection, absorbance | protection (pct of control), % at 4 µM | 140,000 tested, 1.5% active; in the data active = protection mostly above about 24%, no sharp cut-off; inactive = mostly below about 26%
Yeast life ext: yeast lifespan extension. S. cerevisiae growth with nicotinamide, OD615; deaD strain in restrictive glucose medium. inhibition of the nicotinamide effect, % at 10 µM. 130,000 tested, 0.68% active. AID 775;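 active = inhibition above a set limit, placed 3 SD over the median of all compounds, cut at about 26% in these data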
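Test system – modified budding yeast, DeaD strain · Compound – single dose 10 µM compound, 0.25% DMSO · Times – culture preincubation 4 h, compound exposure 48 h, both 30 °C · Detection – optical density (absorbance) at 615 nm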
INS promoter inh: TRM-6 insulin promoter activity inhibition; inhibition, % at 2 µM; AID 1273; TRM-6 cells, insulin promoter-eGFP reporter, imaging; reporter expression induced with tamoxifen; 130,000 tested, 0.9% active;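 active = inhibition above the mean plus 3 SD, with well images judged a real hit on visual review, cut at about 60% in these data, passing the limit was not always enough; inconclusive = inhibition over the cutoff but images rejected on review; inactive = inhibition not above the cutoff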
BB579 growth dn: reduces growth of yeast BB579 in restrictive medium; S. cerevisiae BB579 growth, OD615, 48 h; inhibition, % at 10 µM; 140,000 tested, 0.51% active; AID 804;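 active = inhibition above a set limit, 3 SD over the mean compound inhibition, cut at about 44% in these data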
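Test system: Saccharomyces cerevisiae DeaD strain BB579, replicative lifespan model yeast | Buffer or medium: Restrictive CSMM-D medium | Doses: One dose, 10 µM compound with 0.25% DMSO | Incubation: 48 h exposure, 30 °C | Detection: Culture absorbance at 615 nm | Control set: Amphotericin B at 10 µg/mL as positive control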
MDM2 E3 inh: blocks human Mdm2 ubiquitin ligase activity; Q00987; cell-based MDM2 ubiquitination luciferase reporter, 2 h; 0 = plate control, 100 = twice control, blank-subtracted; signal enhancement, % at 5 µM; 210,000 tested, 0.11% active; AID 1230;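 active = signal enhancement of 30% or more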;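 note: luminescence tracks abundance of the self-degrading MDM2-luciferase fusion protein; higher signal means inhibition of MDM2 E3 ligase activity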
Target sequence (Q00987 whole entry, looked up, the tested form may be a part): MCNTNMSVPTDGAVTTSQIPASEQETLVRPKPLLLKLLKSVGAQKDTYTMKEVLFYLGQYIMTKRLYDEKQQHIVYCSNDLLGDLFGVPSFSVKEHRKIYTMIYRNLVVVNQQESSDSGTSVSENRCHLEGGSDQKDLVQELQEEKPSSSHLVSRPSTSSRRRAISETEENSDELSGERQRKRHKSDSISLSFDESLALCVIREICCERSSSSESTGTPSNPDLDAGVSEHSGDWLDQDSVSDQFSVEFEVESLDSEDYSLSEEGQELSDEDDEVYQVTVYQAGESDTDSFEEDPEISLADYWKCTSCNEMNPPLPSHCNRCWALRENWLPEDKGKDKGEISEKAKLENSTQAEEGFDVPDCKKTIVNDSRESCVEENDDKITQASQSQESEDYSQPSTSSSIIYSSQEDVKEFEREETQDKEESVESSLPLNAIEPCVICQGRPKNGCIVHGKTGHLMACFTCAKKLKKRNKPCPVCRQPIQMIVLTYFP
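Timing – 2 h compound exposure at 37 °C · Assay system – mammalian cells stably expressing self-ubiquitinating, self-degrading MDM2 E3–luciferase fusion · Amount – 2000 cells seeded into each well · Measure – % luminescence enhancement versus blank-corrected plate control mean · Measured by – SteadyLite luminescence, 15 min reagent step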
Of the large screens only hits and unclear results are named; the others gave an inactive call. The list is not random: actives were taken first. Their share in the collection is about 4%.

Cc1cccc2nc(C(F)(F)F)nc(=O)n12	Measles CPE 42.7
CCOC(=O)c1sc(NC(=O)CSc2nc3ccccc3s2)c(C(=O)OCC)c1C	Measles CPE 40.1
Cc1ccc(C)c2[nH]c(=O)c(CCNC(=O)c3cc4ccccc4o3)cc12	RAM network inh 8.5
CCN1CCN(C(c2nnnn2Cc2ccc3c(c2)OCO3)C(C)C)CC1 (stereo not drawn)	Measles CPE 56.4 (no result: Yeast life ext)
Cn1nc(C(F)(F)F)c(/C=N/OC(=O)c2ccccc2)c1Sc1ccc(Cl)cc1	RAM network inh 10 (no result: INS promoter inh)
Cc1c(Nc2cc(N3CCOCC3)c3nonc3c2[N+](=O)[O-])c(=O)n(-c2ccccc2)n1C	none (no result: Measles CPE, Yeast life ext, INS promoter inh, BB579 growth dn)
CCNc1nc(NCC)n2c(SCC(=O)N3CC4(C)CC3CC(C)(C)C4)nnc2n1 (stereo not drawn)	none (no result: INS promoter inh)
CCOc1ccc(N(C)S(=O)(=O)c2ccc3[nH]cc(C(=O)NCC4CCCO4)c(=O)c3c2)cc1 (stereo not drawn)	RAM network inh 10.6
CCCOc1ccc2cc(-c3ccccn3)c(=O)oc2c1	none
O=C(c1ccc(C(=O)N2CCCc3ccccc32)s1)N1CCCc2ccccc21	BB579 growth dn 84
CCOC(=O)c1c(NC(=O)CSc2nnc(C)s2)sc2c1CCCCC2	none
CCc1ccc2c(c1)CCCN2C(=O)c1ccccc1C(=O)O	Yeast life ext 34 (no result: INS promoter inh)
O=c1oc2cc(OCc3c(F)cccc3Cl)ccc2cc1-c1ccccn1	Measles CPE 46 (no result: INS promoter inh)
COc1ccc(-c2csc(NC(=S)NC(=O)/C=C/c3ccco3)n2)cc1OC	RAM network inh 9.7
N#Cc1nc(Cc2cccc3ccccc23)oc1N1CCOCC1	none
Cc1nc2c(=O)n(C)c(=O)n(C)c2nc1Cl	Yeast life ext 75.1
C/C(CCc1oc2ccc(Br)cc2c1-c1ccc(C)o1)=N/O	RAM network inh 11.4
CCCCNC(=O)c1ccc(NC(C)=O)c(Cl)c1	none (no result: Measles CPE, Yeast life ext, BB579 growth dn)
CC/C(=N\OC(=O)c1ccc(OC(C)C)cc1)c1ccc(C)cc1	none
Cc1cc(C)c2c(N=NN3CCOCC3)[nH]nc2n1	BB579 growth dn 66.3 (no result: INS promoter inh)
CN1CCN(/N=C/c2ccc(Cl)c(Cl)c2)CC1	none (no result: INS promoter inh)
Clc1ccc2[nH]c3c(NCCCN4CCOCC4)ncnc3c2c1	Measles CPE 44.0 (no result: INS promoter inh)
COc1ccc(COc2cc(-c3cccc(OC)c3)nc3ccc(NC(=O)c4ccc(Cl)cc4)cc23)cc1	RAM network inh 8.4 (no result: MDM2 E3 inh)
CC(C)(C)NC(=O)c1cc([N+](=O)[O-])ccc1N1CCCCC1	none (no result: INS promoter inh)
CCOC(=O)C1(Cc2ccc(Cl)cc2)CCN(C(=O)c2sc(C)nc2C)CC1	none (no result: Measles CPE, Yeast life ext, BB579 growth dn)
Cc1ccc(C)c(S(=O)(=O)N2CCNCC2)c1	none (no result: Measles CPE, Yeast life ext, INS promoter inh, BB579 growth dn)
Cc1cc(C(=O)Nc2c(C)n(C)n(-c3ccccc3)c2=O)on1	none (no result: INS promoter inh)
O=C1C=CCC(/C=C/c2ccccc2)O1 (stereo not drawn)	Yeast life ext 41.1 (no result: MDM2 E3 inh)
O=C1CCCN1CCCn1cnc2c([nH]c3ccc(F)cc32)c1=O	none (no result: INS promoter inh)
COCCCN(C(=S)Nc1ccc(C)cc1Cl)C(C)c1ccncc1 (stereo not drawn)	none
CCN(CC)c1cc2nc(C)n(Cc3ccccc3)c(=O)c2cc1NC(=O)C1CC1	INS promoter inh 84.6 (no result: Yeast life ext, MDM2 E3 inh)
CC(C)CNC(=O)c1cccc(NC(=O)Cc2ccc(Cl)cc2)c1	none
O=C(NN=C1CCCCCCCCCCC1)c1ccccc1F	Measles CPE 50.0
O=C(N1CCCC1)C(F)(F)Oc1ccc(F)cc1	none (no result: Measles CPE, Yeast life ext, INS promoter inh, BB579 growth dn)
CCOC(=O)c1sc(NC(=O)CSc2nncs2)c(C(=O)OCC)c1C	none (no result: INS promoter inh)
Nc1ccc(C(=O)OCC(=O)N2c3ccccc3Sc3ccccc32)cc1[N+](=O)[O-]	Measles CPE 33
Cc1cc(SCC(=O)OCC(=O)NC(C)c2ccccc2)c(C)cc1Br (stereo not drawn)	RAM network inh 10.1
Cc1ccc(SCc2nc3ncccn3c2Br)cc1	none (no result: RAM network inh, Measles CPE, Yeast life ext, INS promoter inh, BB579 growth dn)
O=C1CCCN1CCCNc1ncnc2c1[nH]c1ccc(Cl)cc12	INS promoter inh 81.3
COc1ccc(C2N(c3ccccc3)CCN2c2ccccc2)cc1O	none (no result: Measles CPE, Yeast life ext, BB579 growth dn)
CC(C)(C)c1ccc(NC(=O)COC(=O)c2ccc([N+](=O)[O-])s2)cc1	BB579 growth dn 100

Source: PubChem BioAssay
